System: MS2 coat protein
Experiment: apparent Kd, MS2 coat protein; higher = weaker binding; RNA-MaP array; FMN 200 µM where present
Outline: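 Designs on Illumina sequencing-chip clusters, transcribed by stalled E. coli RNA polymerase, were exposed to SNAP-549-labelled MS2 coat protein in doubling steps from 0.7 or 1.5 nM up to 3 µM, without and then with constant ligand. The buffer held 100 mM Tris-HCl pH 7.5, 80 mM KCl, 4 mM MgCl2, BSA, DTT, yeast tRNA and Tween-20. Apparent Kd values are medians of filtered per-cluster binding-curve fits to green signal normalised to red-channel RNA signal and control-cluster median Fmax.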

[1] = designed as: OFF switch for flavin mononucleotide, no ligand
[2] = ligand present: flavin mononucleotide, designed as: OFF switch for flavin mononucleotide
[3] = designed as: ON switch for flavin mononucleotide, no ligand
[4] = ligand present: flavin mononucleotide, designed as: ON switch for flavin mononucleotide

| Sequence | apparent Kd [1] | apparent Kd [2] | apparent Kd [3] | apparent Kd [4] |
| --- | --- | --- | --- | --- |
| AGUCGGAGCAGAGGAUAUAUACAUGAGGAUCACCCAUGUAAAUGAGUAAGCUGGAAACAGCAAGUAUAGAAGGCUGCUCCGACA | 18.2 nM | 35.1 nM | – | – |
| AAGUAGGCAGGAUAUACAUGAGGAUCACCCAUGUGCCCAUGAAAGGUACUUUCGAAAGGUAGAAGGGCCUACAA | 16.5 nM | 35.6 nM | – | – |
| UUGUACUAGGGAGGAUAUGGGAAGAUACAUGAGGAUCACCCAUGUUUAAGAAUGCCGAGAGGCAACUAGAAGGCCCUAGUACCU | – | – | 473 nM | 19.4 nM |
| CUCUUUAGUCAGGAUAUCGUGAGGCUAAUUAUACGAGAAGGGACGACAUGAGGAUCACCCAUGUGGUCUUAGAG | 17.4 nM | 32.1 nM | – | – |
| CGACACCAGACAGGAUAUGCUGGACUUUGUCCAGCAGAAGGGUCUAAACAUGAGGAUCACCCAUGUAUGGUGUCGAAAUUUAAU | – | – | 51.1 nM | 8.06 nM |
| UUCAAAUUCGUAGGAUAUGUAUAAAUUUUCUACAUGAGGAUCACCCAUGUUACCAUUUUAAAUUGACAGAAGGACGUAAUCUAA | – | – | 22.5 nM | 8.74 nM |
| AGCGUGGAGACAGGAUAUGAGAAUAGAUAGAAAUCAGAAGGGUCACAUGAGGAUCACCCAUGUAAAGUCUUGAGGAUGAGUGAU | 86.5 nM | 208 nM | – | – |
| AUCCGGCGUGUAGGAUAUGGAAAAAAUUAGGAUCCAGAAGGACAUGAGGAUCACCCAUGUACAUGUAAACAGUCAUCACCGGAA | 33.5 nM | 51.7 nM | – | – |
| GCCUUAUCCGUCAGGAUAUACAUUUGUUAGUUGUUGUAGAAGGGACAUGAGGAUCACCCAUGUACAUUACAUUG | 19.4 nM | 22.4 nM | – | – |
| UUGGUCGUCGUAGGAUAUGUAGGAUAUUCCUACAUGAGGAUCACCCAUGUUGACAUGGAAGAAGGACAGAAGGACGAUGUCCAU | – | – | 447 nM | 5.71 nM |
| UUUGUUUGCGGAGGAUAUAUAAGUGGAUCACCCAUAGAAGGCCGACAUGAGGAUCACCCAUGUUAGACAUGAGGAUCACCCAUG | 102 nM | 140 nM | – | – |
| AGUGUGUGGCAGGAUAUGCGAUUUGUCGGUGUAGCAGAAGGGUCUACAUGAGGAUCACCCAUGUGUGCGGUUGA | 438 nM | 446 nM | – | – |
| UUGUUGUGAGGAUAUCCAAUAUAUGACAUGAGGAUCACCCAUGUUUCCACUCGUACCUCCGGAGAAGGCACUUGGU | 35.5 nM | 29.1 nM | – | – |
| AAAUAAAGCAGUGUAUUAAGAUAACAUGAGGAUCACCCAUGUAGAAGGCUCGAGCAAAAUGCUCGAGAGGAUAUACAACACUGC | 5.04 nM | 9.55 nM | – | – |
| AAGUCGUGAGGAUAUACAUGGAUAUACAUUUAUGUAGACCUACAUGAGGAUCACCCAUGUAGAAGGCACGAAUA | 45.4 nM | 115 nM | – | – |
| ACAUGAGGAUCACCCAUGUUUACAUGGAUUAUUAAUCUUUGAUAGGAUAUGUUAGUUAAGUAUUUACAGAAGGAUCAAUACCAA | 15.9 nM | 12.2 nM | – | – |
| UGCGUGUUAGGAUAUGCCAGCGCUACCUAAGGUAGGCUGUGGUAGAAGGAACAUGAGGAUCACCCAUGUAGGAG | 111 nM | 483 nM | – | – |
| GUCGAAACCAUACUGGUCGACGGUCAGGAUAUACAUGAGGAUCACCCAUGUGCUAUUGAUACUAUGUAGAAGGGACCCACCGCA | 15.2 nM | – | – | – |
| UUACUUUUACAGAAGGUUUAAUAAUAUAUAAGAGAAGGAUAUGUAACAUGAGGAUCACCCAUGUUUCACCCAUAUGAGGAUCAU | 8.12 nM | 7.78 nM | – | – |

| Sequence | apparent Kd [1] | apparent Kd [2] | apparent Kd [3] | apparent Kd [4] |
| --- | --- | --- | --- | --- |
| CUUUUGUGAGGAUAUCAGUAGUUAAAAAAUAAAAUUACUACUGAGAAGGCACAUGAGGAUCACCCAUGUUCCUC | 42.5 nM | 308 nM | – | – |
| UGAUCGAAAGAUCAUAGAUUCUGCUAGGAUAUGCAGAAGUUUCGAUUUACAUGAGGAUCACCCAUGUAGAAGGAGUAGAGUCUA | 6.12 nM | 6.54 nM | – | – |
| CUGACGGCGACGACAUUUCCAGAACCAGAAGGUGAAGUCAACAUGAGGAUCACCCAUGUCUAUAUCAAGGAUAUGGUAGUGGGC | – | – | 301 nM | 92.2 nM |
| AAUAUGUUGCAGAAGGCCAUGUUGUGGUAGUACCUCAUGACAUGAGGAUCACCCAUGUCUGUGAUGGAGGAUAUGCAAUAUAUU | 8.87 nM | 14.8 nM | – | – |
| GCACGUGGACAGAAGGCGACAUGAGGAUCACCCAUGUUGGCUCGGGUAUGACCAAUCCGCAUGAUCGAGGAUAUGUCUGCGGGC | 264 nM | 15.9 nM | – | – |
| GUACUACAUGAGGAUCACCCAUGUGAGGAUAUGCGAAUUUCAUCAAAAGAUGAAAUUUGCAGAAGGCACAGUAC | 31.2 nM | 29 nM | – | – |
| UGUAUAUAGGCAGGAUAUACAUGAAUAUAUAUGAUGUAGUAUGAUGUAACAUGAGGAUCACCCAUGUAGAAGGGCCAAUAUAUA | 40.8 nM | 135 nM | – | – |
| AGGUGACAUGAGGAUCACCCAUGUCAGGAUAUAUACACCGCCGGCGUGAAGCCAGCGGAUAGAAGGGACAAAAU | 15.4 nM | 16.9 nM | – | – |
| UUUGCAUUCCGAGGAUAUUCAUUUAAUGACUUCACAUGAGGAUCACCCAUGUGGCGAUUGCGCCGGGAGAAGGCGGUUUGCUUU | – | – | 24.7 nM | 24 nM |
| AGUCGGAGCAGAGGAUAUUACAUGAGGAUCACCCAUGUAAUAAGAUCAAGCUGGAAACAGCAAUGUAAGAAGGCUGCUCCGACA | 16.3 nM | 45.6 nM | – | – |
| CCUCUACAUGAGGAUCACCCAUGUCAGGAUAUCGUGUGUUUUUUUUCGGCCGCGCGUGCGAGAAGGGACGUCUU | 31.9 nM | 32 nM | – | – |
| UCAUAUAUACAAGGAUAUCAAUUAUAUACACAUCCUACAUGAGGAUCACCCAUGUUUUAUUUUUUUGAGAAGGUGUAUUGUCGG | – | – | 24.1 nM | 32.1 nM |
| CGCUAAGAGAACGAUACGAGAAGACAUGAGGAUCACCCAUGUAGAAGGACAACGGAAUAAACGUUGUAGGAUAUACACUUAGCG | 15 nM | 20.6 nM | – | – |
| GCGAUUAAGUAGAAGGUACGUUAUAAGUCAAUGUAAGGAUAUACUGACAUGAGGAUCACCCAUGUUUAAUUUGUUUACUGUCGC | – | – | 7.34 nM | 5.7 nM |
| AUUAUUGGCUAAGGAUAUGGAUACAUGAGGAUCACCCAUGUAUAAUUUGUGAUCAUAUAAAUGAUCCAGAAGGUAGCUGUUUAU | 81.6 nM | 220 nM | – | – |
| AUCAUGUAAGGAUAUCUUACAUGUGACUUCGGUCACAGUUAAGAGAAGGUACAUGAGGAUCACCCAUGUAUAAC | 28 nM | 45.3 nM | – | – |
| CUGAAUCGAGGAUAUUGUACUGCUGACAUGAGGAUCACCCAUGUAUGUUAACUCGGCCGUCGAGAAGGCGAACAUA | 27.6 nM | 18 nM | – | – |
| UGAGUGCGUGUUAGGAUAUGGUUUGGUGUUUCGGGCUAGAAGGGACAUGAGGAUCACCCAUGUAAUUGGCGGGU | 253 nM | 250 nM | – | – |
| GCCAUCGCGUGAGGAUAUGGCACCGUUUCGGUGCCAGAAGGCAUGUCAAAUGACAUGAGGAUCACCCAUGUAGUUAAGAUGGCA | – | – | 180 nM | 13.2 nM |

| Sequence | apparent Kd [1] | apparent Kd [2] | apparent Kd [3] | apparent Kd [4] |
| --- | --- | --- | --- | --- |
| ACCAUUUACUAAUUUUCUAUACAUGAGGAUCACCCAUGUUUUGAGGAUAUCAGCGUGAAACACGCUGAGAAGGCAAAACAUUCG | 142 nM | 387 nM | – | – |
| UGUCGGAGCAGAGGAUAUUACAUGAGGAUCACCCAUGUAUGAACCAAUAGCUGGAAACAGCAAUGUAAGAAGGUUGCUCCGACA | 7.29 nM | 46.7 nM | – | – |
| UUUUAACAUGAGGAUCACCCAUGUGAGGAUAUCGAAAUUUAUAUUAAUAUUAAUUAUACGAGAAGGCACAUUUU | 83.6 nM | 82.8 nM | – | – |
| GGUGCCAUGUAGAAGGCAGAUCCGAUUCAGAUCUGAGGAUAUACAUGAGGAUCACCCAUGUAAAGGCACCGCACGAGAGUGCAA | 8.12 nM | 9.11 nM | – | – |
| AAUUUACAUGAGGAUCACCCAUGUGAGGAUAUAUAUACAUGCUUGUUAUUGCGUGUGUGUAGAAGGCGCGUGAU | 64.7 nM | 115 nM | – | – |
| GGGCAAUUAGGAUAUACAUGAGGAUCACCCAUGUGGAAGCCCGGACAGGUAAUCCACUGUAGAAGGGAUUGCCA | 12 nM | 13.3 nM | – | – |
| UGGUUGUGUGUUAGGAUAUGGUUUGGUGUUUCGGGCUAGAAGGGACAUGAGGAUCACCCAUGUGGCUGGCGGGU | 72.6 nM | 58.1 nM | – | – |
| AUGGUUCUCGUAGGAUAUGUAGGAUAUGCCUACAUGAGGAUCACCCAUGUUCGCAUGGCAGAAGGACAGAAGGACGAUCACCAA | – | – | 365 nM | 19.2 nM |
| UUUUAACAUGAGGAUCACCCAUGUGAGGAUAUCGAAAUUUAUAUUAAUAUUAUUUAUACGAGAAGGCACAUUUU | 63.2 nM | 73.4 nM | – | – |
| GGAGCACACAUUAACAUGAGGAUCACCCAUGUCAAAAGACAUGAGGAUAUGGAUCCGAAAAGGAUCCAGAAGGCAUCGUGCUCC | – | – | 413 nM | 24.7 nM |
| AGCGGCGCGGGCCACCGCAGAACCAGAAGGACAUGAGGAUCACCCAUGUAACAAAACAGGGCGGUGUAGGAUAUGGCAGGCUCG | 35.9 nM | 83.2 nM | – | – |
| AUGGAUAUCACAGGAUAUGCCAGGGAUACCCUGGCAGAAGGGUGAUCCAUCCUAUGUAAAUACAUGAGGAUCACCCAUGUGUCC | – | – | 51.7 nM | 43.6 nM |
| UUAGCAUACCGAGGAUAUUCAUAUAAUAAAUAAACAUGAGGAUCACCCAUGUGGCGAAAGCCUAGGGAGAAGGCGGAAUGCUAG | – | – | 171 nM | 27.2 nM |
| AAAAAGUGAGGAUAUACGCUGUGGAGUAGACACAACCAGUCGUAGAAGGCACAUGAGGAUCACCCAUGUUCAAA | 27.2 nM | 30.1 nM | – | – |
| CCAUAUAACUGAGGAUAUACUCACCACUAACAUGUAGAAGGCAGACAUGAGGAUCACCCAUGUGAUUUCUCAAUAUUAUACAUC | 901 nM | 658 nM | – | – |
| GGGACACAUGAGGAUCACCCAUGUGAGGAUAUGUUAGUUUCGGCCAAAGCCGAAAUUAACAGAAGGCACAUACC | 36.7 nM | 49 nM | – | – |
| UAUUAAUGCAAGGAUAUGCUUUUAAUUUUUUUUGCAGAAGGUGCAACAUGAGGAUCACCCAUGUUUCAGGGUAU | 42.1 nM | 57.6 nM | – | – |
| CCGGAAGUACAGGAUAUAGGAGUCGAUAGACUCCUAGAAGGGUAUACAUGAGGAUCACCCAUGUGUCCUACCGG | 29.6 nM | 33.4 nM | – | – |

— the EternaBench riboswitch data
